Sampled rows, rich in hits. Any-hit rate of the full collection: about 1.8%.
TCR CD3 inh – human TCR-CD3 binding inhibition; TAMRA-labeled TCR probe fluorescence, biochemical; inhibition, % at 9.4 µM; 360,000 tested, 0.37% active;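 also: recombinant mutant TCR 2C K166C tagged with TAMRA read by polarization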
ARNT TACC3 PPI – disruptors of human ARNT/TACC3 interaction. AID 623870. 390,000 tested, 0.66% active. inhibition, % at 9.99 µM. AlphaScreen His-ARNT PAS-B/GST-TACC3 binding, luminescence; TACC3 fragment carries E629A point mutation;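 active = mean inhibition of replicates at least 50% and at least half of replicates each reaching 50%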
HTRA1 inh – blocks human HTRA1 serine peptidase; 340,000 tested, 0.5% active; AID 504803; recombinant HTRA1, FP-rhodamine activity-based probe, fluorescence polarization; Q92743; inhibition, % at 5.96 µM; in the data active = inhibition above about 36%
Target sequence (Q92743 whole entry, looked up): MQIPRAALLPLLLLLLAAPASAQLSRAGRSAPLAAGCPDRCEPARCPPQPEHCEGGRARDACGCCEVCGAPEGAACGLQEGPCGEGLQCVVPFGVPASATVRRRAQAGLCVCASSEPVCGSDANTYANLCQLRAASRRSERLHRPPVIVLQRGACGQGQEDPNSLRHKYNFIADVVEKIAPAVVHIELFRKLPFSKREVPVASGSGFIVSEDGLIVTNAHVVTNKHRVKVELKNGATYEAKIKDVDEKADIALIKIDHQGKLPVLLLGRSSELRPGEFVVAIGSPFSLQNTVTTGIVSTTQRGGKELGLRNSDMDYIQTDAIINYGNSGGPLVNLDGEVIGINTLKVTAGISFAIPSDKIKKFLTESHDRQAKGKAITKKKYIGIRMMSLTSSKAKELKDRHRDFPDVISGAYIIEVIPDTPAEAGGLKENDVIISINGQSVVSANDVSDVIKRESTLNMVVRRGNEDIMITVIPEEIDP
SIAE inh – inhibitors of human sialic acid acetylesterase SIAE; AID 1053197; 370,000 tested, 0.69% active; inhibition, % at 9.66 µM; SIAE FP-Rh probe binding, fluorescence polarization;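 active = inhibition above a cutoff: mean of compounds within the control limits plus 3 SD of those, cut at about 17% in these data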
mABHD4 FP – ABHD4 (mouse) inhibition, primary FP screen; purified mABHD4, FP-Rh probe fluorescence polarization; inhibition, % at 8.92 µM; 370,000 tested, 0.54% active; Q8VD66; AID 720543;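 active = inhibition exceeding the mean over every tested compound plus 3 SD, cut at about 30% in these data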
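Assay system: mABHD4 protein; medium: HEPES pH 7.0, NaCl, Pluronic buffer; dosing: 8.92 µM, single dose; schedule: 45 min + 60 min at 25 °C; signal: FP readout, ex 525 nm / em 598 nm; read-out: normalized percent inhibition of probe labeling; repeats: single replicate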
HTRA1 conf – confirmation of human HTRA1 inhibitors. inhibition, % at 5.96 µM. recombinant HTRA1, FP-rhodamine activity-based probe, fluorescence polarization. shares compounds with HTRA1 inh. 1,600 tested, 66% active;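 active = mean inhibition over three repeats above a set limit taken from the earlier primary screen, cut at about 37% in these data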;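 also: inhibitors block probe binding so polarization drops and inhibition rises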
AlphaScreen ctr – interferes with AlphaScreen signal, flagging false ARNT-TACC3 hits; His-ARNT PASB-GST AlphaScreen artifact counter-screen, luminescence; AC50, µM (top dose mostly 68 µM); 1,200 tested, 50% active; shares compounds with ARNT TACC3 PPI;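 active = every separate test run was called active for a drop in luminescence, with AC50 within twice the top valid dose, actives reach about 71 µM in these data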
BSA TAMRA ctr – BSA probe counter-screen for TCR-CD3 inhibitors; shares compounds with TCR CD3 inh; TAMRA-labeled BSA probe fluorescence counterscreen; inhibition, % at 9.4 µM; 1,200 tested, 10% active; in the data active = inhibition above about 23%
TCR-CD3 inh conf – confirmation of human TCR-CD3 interaction inhibitors; 1,200 tested, 48% active; inhibition, % at 9.4 µM; shares compounds with TCR CD3 inh; TAMRA-labeled TCR probe fluorescence binding assay
mABHD4 conf – confirmation of mouse ABHD4 inhibitors. shares compounds with mABHD4 FP. 1,800 tested, 55% active. purified mABHD4, FP-Rh probe fluorescence polarization. inhibition, % at 8.92 µM;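 active = mean inhibition across replicates above the hit cutoff set in the primary screen, cut at about 30% in these data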
SIAE inh conf – confirmation of human SIAE inhibitors; shares compounds with SIAE inh; SIAE FP-Rh activity-based probe, fluorescence polarization; inhibition, % at 9.66 µM; 2,300 tested, 13% active;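 active = mean inhibition of the replicates above the hit cutoff set in the primary screen, cut at about 17% in these data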;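 also: inhibitors lower polarization as more probe stays unbound to SIAE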
A number is an active result; – = inactive; · = no result given. Rule as the data show it, unless noted: active = inhibition above about 19%; inactive = the rest.

SMILES | TCR CD3 inh | ARNT TACC3 PPI | HTRA1 inh | SIAE inh | mABHD4 FP | AlphaScreen ctr | others
CCCNC(=O)Nc1ccc2c(c1)OC[C@H](C)N(C(=O)c1ccccc1F)C[C@@H](C)[C@@H](OC)CN(C)C2=O | · | 53 | · | · | · | –
CCCNC(=O)[C@H]1[C@H](CO)[C@H]2Cn3c(ccc(-c4cccnc4)c3=O)[C@H]2N1CCC | · | – | · | · | · | ·
Cc1noc(C)c1S(=O)(=O)Nc1ccc2c(c1)C(=O)N([C@H](C)CO)C[C@@H](C)[C@@H](CN(C)C(=O)c1ccccc1)OCCCC[C@@H](C)O2 | · | – | · | · | · | ·
O=C(Nc1ccc(Cl)cc1F)C1CC1c1ccccc1 (stereo unspecified) | – | – | – | – | – | ·
c1ccc(-c2nnc(-c3ccccn3)nn2)nc1 | – | 73.7 | – | – | – | –
Cc1nc2ccccc2n1CC(=O)c1ccc(O)c(O)c1 | 45 | 57 | – | – | – | – | BSA TAMRA ctr=–;TCR-CD3 inh conf=37
COC(=O)c1c(N)n(-c2ccc(NC(C)=O)cc2)c2nc3ccccc3nc12 | – | 14 | – | – | – | –
O=C(/C=C/c1ccc(-c2ccccc2[N+](=O)[O-])o1)c1ccc(Br)cc1 | – | – | – | – | – | ·
CC1CCCC(C)N1C(=O)COC(=O)c1ccc([N+](=O)[O-])o1 (stereo unspecified) | – | 30 | – | – | – | –
CN(C)C(=O)[C@@H]1[C@@H](CO)[C@@H]2Cn3c(ccc(-c4cccc(F)c4)c3=O)[C@H]1N2Cc1ccccc1 | · | – | · | · | · | ·
O=C(CSC1=NNC(c2ccccn2)S1)Nc1ccccc1 (stereo unspecified) | – | 58 | – | – | 53 | 6.4µM | mABHD4 conf=–
CCc1nc2ccc(C(=O)Nc3cc(-c4ccccc4)ccc3OC)cn2c1N(C)CCCc1ccccc1 | – | · | · | – | – | ·
Oc1ccc(/C=N/Nc2ccc(Cl)nn2)c(O)c1O | 56.2 | 55.3 | 57.3 | 22.6 | 39.6 | 4.5µM | HTRA1 conf=40.5;BSA TAMRA ctr=–;TCR-CD3 inh conf=55.5;mABHD4 conf=81.3;SIAE inh conf=–
Oc1ccc(C2=Nn3c(nnc3-c3ccco3)SC2)cc1O | 22.2 | 69.6 | 43.5 | 29.9 | 43.5 | – | HTRA1 conf=–;mABHD4 conf=39.8;SIAE inh conf=–
O=S(=O)(N[C@@H]1CC[C@@H](CCn2cc(-c3cccnc3)nn2)O[C@H]1CO)c1ccccc1 | · | – | · | · | · | ·
C=CCN1C(=O)/C(=C2/Sc3ccccc3N2C)SC1=Nc1c(C)n[nH]c1C | · | – | – | · | · | ·
CO[C@H]1CN(C)C(=O)c2ccc(NC(=O)C3CCC3)cc2OC[C@@H](C)N(C(=O)CN(C)C)C[C@@H]1C | · | – | · | · | · | ·
COc1ccc(C(=O)Cc2nnc(C)s2)c(OC)c1 | – | 77.2 | – | – | – | –
C[C@@H]1CCCCO[C@@H](CN(C)S(C)(=O)=O)[C@H](C)CN([C@H](C)CO)C(=O)c2cc(NC(=O)Cc3ccccc3)ccc2O1 | · | – | · | · | · | ·
CC(C)CC#Cc1cnc2c(c1)C(=O)N([C@@H](C)CO)C[C@H](C)[C@H](CN(C)C(=O)c1cccnc1)O2 | · | – | · | · | · | ·
CO[C@@H]1CN(C)C(=O)c2ccc(NC(=O)c3nc4ccccc4s3)cc2OC[C@H](C)N(Cc2ccncc2)C[C@@H]1C | · | – | · | · | · | ·
CCCCNC(=O)c1ccc2nc(-c3ccco3)c(-c3ccco3)nc2c1 | 23.0 | – | 53.5 | 26.8 | 60.4 | · | HTRA1 conf=39.0;BSA TAMRA ctr=–;TCR-CD3 inh conf=–;mABHD4 conf=52.1;SIAE inh conf=–
CCOc1cc(/C=C(/C#N)c2ccc(F)cc2)ccc1OCc1ccc(C(=O)O)o1 | – | – | – | – | – | ·
O=C(O)c1c[nH]c2c([N+](=O)[O-])cccc2c1=O | 24 | 49 | – | – | – | – | BSA TAMRA ctr=–;TCR-CD3 inh conf=23
O=C(N[C@H]1CC[C@@H](CCn2cc(-c3ccccn3)nn2)O[C@H]1CO)c1ccncc1 | · | 65.3 | · | · | · | 31.3µM
SMILES | TCR CD3 inh | ARNT TACC3 PPI | HTRA1 inh | SIAE inh | mABHD4 FP | AlphaScreen ctr | others
CCCN(CCC)c1nc(-c2ccccn2)nc2ccccc12 | – | 59.7 | – | – | – | –
O=C(C[C@@H]1C[C@H]2c3cc(NC(=O)C4CCC4)ccc3O[C@H]2[C@H](CO)O1)NCCN1CCCCC1 | · | – | · | · | · | ·
C[C@H](NC(=O)[C@H]1[C@H](CO)[C@H]2Cn3c(cccc3=O)[C@H]2N1S(C)(=O)=O)c1ccccc1 | · | – | · | · | · | ·
COc1cccc(NC(=O)C/C(C)=N/NC(=O)c2ccccc2Cl)c1 | – | – | – | – | – | ·
CNC(=O)CSc1nc2nn(-c3ccccc3)c(=O)c-2c2n1CCCCC2 | · | – | – | · | · | ·
O=C(Nc1ccccc1F)N[C@H]1CC[C@@H](CCNS(=O)(=O)c2ccc(Cl)cc2)O[C@H]1CO | · | – | · | · | · | ·
O=C(CN1CC(=O)Oc2ccccc21)NCc1ccco1 | – | 61.3 | – | – | – | 19.3µM
O=C(c1c(O)c2ccccc2oc1=O)C1CCC1 | – | – | – | – | – | ·
O=C(C1CC1)N1CCc2cc(Br)cc(S(=O)(=O)NCc3ccccn3)c21 | – | 51.8 | – | – | – | –
CCOc1cc2c(C#N)c(N3CCOCC3)nc(N)c2c(N)n1 | – | 30 | – | – | – | –
C[C@H](NC(=O)C[C@@H]1CC[C@@H]2[C@H](COC[C@H](O)CN2C(=O)Nc2cccc(F)c2)O1)c1ccccc1 | · | – | · | · | · | ·
COCCNC(=O)C[C@H]1CC[C@@H]2[C@H](COc3ccc(NC(C)=O)cc3C(=O)N2C)O1 | · | – | · | · | · | ·
CN1C(=O)c2cc(NC(=O)c3ccc(F)cc3)ccc2OC[C@@H]2O[C@@H](CC(=O)N3CCOCC3)CC[C@H]21 | · | – | · | · | · | ·
Oc1c(C(Nc2cccc(C(F)(F)F)c2)c2ccncc2)ccc2cccnc12 (stereo unspecified) | – | 53 | – | – | – | 4.1µM
Nc1ccc(C(=O)Nc2ccc3c(O)cc(S(=O)(=O)O)cc3c2)cc1 | – | 69 | – | – | 36 | – | mABHD4 conf=–
O=C(NN=C1CCCC1)c1cc(Br)ccc1O | – | – | – | – | – | ·
O=[N+]([O-])c1cc2c(cc1/C=N/n1c(-c3ccccc3)n[nH]c1=S)OCO2 | – | – | – | – | – | ·
